Screening results: PubChem BioAssay, several laboratories
This is a sample that favours compounds with a hit; in the whole collection about 4.5% have one here.
HCV NS3 hel inh = inhibitors of HCV NS3 helicase, primary screen, biochemical, Cy5 molecular beacon fluorescence. Hepatitis C virus NS3 helicase. NS3 helicase DNA unwinding. inhibition, % at 10.9 µM. hit rate 0.56% among 290,000;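 active = inhibition above the mean of all tested compounds plus 3 SD, set per campaign, cut at about 35% in these data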;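 note: 0% = DMSO wells and 100% = thioflavine S control wells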
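Compound dosing – single dose, 10.9 µM nominal final, DMSO 0.8% final · System – NS3 helicase fragment of HCV · Buffer or medium – MOPS pH 6.5, MgCl2, DTT, Tween20, BSA · Signal – Cy5 beacon fluorescence read at start and 1 h · Also added – annealed dual-labelled DNA beacon duplex, ATP-started · Schedule – 1 h at 25 °C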
UPR XBP1 act = activators of adaptive XBP1 UPR arm, primary screen, cell-based, CHO-XBP1 luciferase reporter, luminescence, uHTS; IRE1-XBP1 UPR activation; percent of tunicamycin response, DMSO as zero; activation, % at 20 µM; hit rate 0.33% among 330,000;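 active = versus positive control, 20 µM dose yields 30% or more activation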;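 note: 100% = tunicamycin at 10 µg/mL and 0% = DMSO only wells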
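Material: IRE1-XBP1 luciferase reporter CHO line / Quantity: one thousand reporter cells per well / Buffer or medium: F12 with 10% serum / Compound: 20 µM single concentration, DMSO 1% / Times: 6 h treatment, 37 °C / Detection: Steady-Glo luciferase glow luminescence, 10 min after reagent addition / Benchmarks: tunicamycin high, DMSO low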
p97 ATPase inh = inhibitors of human p97 ATPase, primary screen, biochemical; recombinant p97 ATPase, Kinase-Glo ATP luminescence, 3 h; inhibition, % at 8 µM; hit rate 0.42% among 220,000; in the data active = inhibition above about 15%;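 note: 0% = DMSO vehicle and 100% = wells lacking enzyme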
Target sequence (P55072 whole entry, looked up): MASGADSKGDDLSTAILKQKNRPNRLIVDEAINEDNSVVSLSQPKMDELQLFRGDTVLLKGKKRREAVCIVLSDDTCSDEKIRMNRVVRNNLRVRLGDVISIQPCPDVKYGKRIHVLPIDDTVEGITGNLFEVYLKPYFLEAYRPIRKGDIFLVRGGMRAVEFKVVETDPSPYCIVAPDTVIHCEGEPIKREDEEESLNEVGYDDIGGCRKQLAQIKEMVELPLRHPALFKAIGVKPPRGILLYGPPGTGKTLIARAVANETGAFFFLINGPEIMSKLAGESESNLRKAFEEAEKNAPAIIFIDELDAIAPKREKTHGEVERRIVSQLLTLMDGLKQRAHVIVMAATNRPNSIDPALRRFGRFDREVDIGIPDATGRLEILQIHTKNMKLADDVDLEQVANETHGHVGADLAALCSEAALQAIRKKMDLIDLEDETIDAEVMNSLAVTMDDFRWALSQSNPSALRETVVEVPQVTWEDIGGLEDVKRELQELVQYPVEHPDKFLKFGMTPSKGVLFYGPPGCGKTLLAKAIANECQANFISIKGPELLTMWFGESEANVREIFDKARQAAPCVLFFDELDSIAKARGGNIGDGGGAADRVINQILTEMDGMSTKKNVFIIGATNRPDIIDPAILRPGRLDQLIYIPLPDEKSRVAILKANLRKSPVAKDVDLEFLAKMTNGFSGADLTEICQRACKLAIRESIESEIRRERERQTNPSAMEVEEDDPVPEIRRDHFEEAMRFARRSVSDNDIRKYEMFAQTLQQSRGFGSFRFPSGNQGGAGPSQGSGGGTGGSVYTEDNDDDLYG
CHOP inh = inhibitors of CHOP promoter induction, primary screen, cell-based, unfolded protein response, luciferase reporter; CHO-K1 CHOP-promoter luciferase, tunicamycin-induced, 15-18 h; AID 2732, 2010; inhibition, % at 10 µM; hit rate 3.8% among 220,000;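 active = compounds that reduced the stress-induced luciferase reporter signal by more than about 70% of percent inhibition, limit read from the data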;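 note: 0% = tunicamycin plus vehicle and 100% = wells without tunicamycin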
PfM18AAP inh = PfM18AAP inhibitors, malaria aminopeptidase, primary screen, biochemical, QFRET, recombinant enzyme. M18 aspartyl aminopeptidase (Plasmodium falciparum 3D7). H-Glu-NHMec fluorogenic cleavage. inhibition, % at 7.35 µM. hit rate 1.2% among 290,000. AID 1822, 2009;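 active = inhibition above the campaign mean inhibition over all tested compounds plus 3 SD, cut at about 28% in these data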;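 note: 0% = plate median of test compound wells and 100% = 2 mM ZnCl2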
CHOP UPR activ = activators of apoptotic CHOP UPR arm, primary screen, cell-based, CHO-CHOP luciferase reporter, luminescence, uHTS; UPR activation; percent of tunicamycin response over DMSO baseline; activation, % at 10 µM; hit rate 0.34% among 330,000; AID 449763, 2010;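 active = at 10 µM dose, activation of 40% or more, normalized to positive control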;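 note: 100% = tunicamycin at 10 µg/mL and 0% = DMSO alone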
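System: CHO-CHOP luciferase reporter cell line | Buffer or medium: F12 medium containing 10% fetal bovine serum | Doses: One dose, 10 µM in 0.5% DMSO | Times: 6 h compound exposure at 37 °C after overnight seeding | Signal: Luciferase luminescence | Read-out: % activation vs tunicamycin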
XBP1 UPR conf = IRE1-XBP1 UPR arm activators, confirmation, cell-based, CHO-XBP1 luciferase reporter, luminescence, single concentration. activation, % at 20 µM. hit rate 63% among 1,000. AID 485299, 2010. shares compounds with UPR XBP1 act;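 active = reporter signal at least 30% of the positive control's activation in two or more of four replicate wells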;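 note: plate controls were DMSO negative control for no effect and tunicamycin 10 µg/mL positive control for full effect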
Active calls of the source: *; / = not tested or not shown.

SMILES	HCV NS3 hel inh	UPR XBP1 act	p97 ATPase inh	CHOP inh	PfM18AAP inh	CHOP UPR activ	XBP1 UPR conf
COc1ccc(-c2c(-c3cc(OC)cc(OC)c3)n(C)c3ccc(-c4cnc(N)nc4)cc23)cc1	/	189*	/	/	/	2	132*
Cc1ccc(CNS(=O)(=O)c2cc3c4c(c2)C(C)C(=O)N4CCC3)cc1 (centres undefined)	-4	-6	/	/	-3	-1	/
COc1ccc(Cl)cc1NC(=O)c1cc(-c2ccccc2O)n[nH]1	-4	-1	3	-16	-1	2	/
Cn1c(=O)c2c(nc(N3CCCCC3)n2C)n(C)c1=O	-5	52*	6	-26	-19	-3	0
CCSc1nnc([C@H](Cc2ccccc2)NC(=O)OC(C)(C)C)o1	3	-3	1	10	6	2	/
CC(=O)OCC(=O)[C@@]1(O)CC[C@H]2[C@@H]3CCC4=CC(=O)C=C[C@]4(C)[C@@]3(F)[C@@H](O)C[C@@]21C	/	-5	/	/	/	-1	/
O=C(O)c1ccc(Cn2cnc3sc4c(c3c2=O)CCCC4)cc1	2	-5	2	21	15	0	/
Cn1c(COc2ccccc2)nnc1SCC(=O)NC1CCCC1	4	2	/	/	0	0	/
CCCCCCCCCCOC(=O)Cn1c(COc2ccccc2C)[n+](C)c2ccccc21	-40	60*	/	/	-2	20	72*
O=C(O)c1ccc(-n2cccc2/C=C2/NC(=O)N(c3ccccc3)C2=O)cc1	17	-1	6	-1	-14	-1	/
N#CCCn1cc(/C=N/O)c(-c2ccc(Cl)cc2)n1	8	109*	-1	20	-14	-2	-2
Cc1ccc(S(=O)(=O)Nc2nc(-c3ccccc3)cs2)cc1	24	-4	/	/	23	0	/
CNC(=S)Nc1ccc(C)cc1	-6	0	3	-3	7	0	/
COc1ccc(OCCCC(=O)Nc2ncn[nH]2)cc1	7	0	-2	-4	9	-2	/
CC1(C)CC(=O)C(C=Nc2ccc3cn[nH]c3c2)=C(O)C1	-2	30*	-5	47	17	15	10
Cc1cccc(NC(=O)COC(=O)COc2ccc3c(c2)CCC3)c1	/	-2	/	/	/	-1	/
CCc1ccccc1NC(=O)C(CC)Sc1nc2cc3c(cc2c(=O)n1Cc1ccco1)OCO3 (centres undefined)	1	95*	-1	28	-5	5	193*
CCOC(=O)C1=C(COC(=O)c2ccc(OC(C)C)cc2)NC(=O)NC1C (centres undefined)	/	3	/	/	/	1	/
COc1ccccc1N(CC(=O)Nc1ccccc1C(=O)N1CCOCC1)S(C)(=O)=O	-3	4	/	/	3	-1	/
COc1cc(NS(=O)(=O)c2ccc(NC(=O)c3cccnc3)cc2)ncn1	0	-7	/	/	3	0	/
N#Cc1ccc(-c2ccc(F)cc2)nc1Oc1ccc(Cl)c(Cl)c1	-1	38*	-1	31	-9	26	6
COc1cc(C(C#N)N2CCC(c3ccccc3)=N2)ccc1O (centres undefined)	-8	2	-3	0	6	1	/
O=C(O)c1cccc(-n2sc3ccccc3c2=O)c1	/	-4	/	/	/	8	/
CCOC(=O)N1CCN(S(=O)(=O)N2CCCC(C(=O)NCCCN3CCCCC3CC)C2)CC1 (centres undefined)	-1	-1	/	/	-1	1	/
CC(C)CC1NC(=O)c2ccc(Cl)cc2-n2c1nc1ccc(Cl)cc1c2=O (centres undefined)	/	-2	/	/	/	4	/
SMILES	HCV NS3 hel inh	UPR XBP1 act	p97 ATPase inh	CHOP inh	PfM18AAP inh	CHOP UPR activ	XBP1 UPR conf
Cc1cc(-c2cccs2)c(C#N)c(=S)[nH]1	16	1	2	7	16	4	/
Cc1ccoc1C(=O)N1CCN(C(=O)c2occc2C)CC1	-6	-3	/	/	-3	-3	/
Cc1c(O)cc2c(c1O)C(=O)CC(c1ccccc1)O2 (centres undefined)	/	121*	/	14	/	12	173*
Cc1ccc(C)c(Cn2nc(-c3cc(C)ccc3C)ccc2=O)c1	-5	5	/	/	2	-1	/
Cc1ccc(-c2ccnc(-c3ccc(O)cc3)n2)cc1	-2	34*	10	52	-9	5	36*
CCc1ccc2[nH]c3nc(SCc4nnc(-c5ccc(C)cc5)o4)nnc3c2c1	12	95*	-2	28	6	10	93*
CCOC(=O)c1sc(-c2ccccc2)cc1NC(=O)Nc1ccc([N+](=O)[O-])cc1	4	199*	5	91*	-1	16	163*
COc1ccc(Cc2nnc(N/N=C/c3ccc(N(C)C)cc3)[nH]c2=O)cc1OC	0	31*	1	-45	7	13	51*
O=C(Nc1cccnc1)/C(N=Nc1ccc(Cl)c(C(F)(F)F)c1)=C(\O)c1ccccc1	-2	49*	3	9	-1	13	27
Cc1ccccc1-c1nc2cc(Cl)ccc2c(=O)o1	-10	49*	/	/	6	0	16
O=C(CCl)Nc1ccccc1Sc1ccc(Cl)cc1	-11	45*	0	-26	7	25	7
CCOc1ccc(N(CC(=O)NC2CCCCC2)C(=O)CCC(=O)Nc2ccccn2)cc1	-7	1	/	/	-6	2	/
CCC[C@@H](CN[C@@H](CNC)[C@H](C)CC)NCC1CCC(C(C)(C)C)CC1 (some centres undefined)	-76	51*	/	/	-1	33	30*
Cc1c(Cl)cccc1NC(=O)CSc1nccn1C	8	-1	/	/	6	1	/
COc1ccc(NC(=O)c2ccc(COc3ccccc3Br)o2)c(OC)c1	/	-2	/	/	/	0	/
COc1ccc(Cl)cc1Nc1nc2ccc(C)cc2n2cnnc12	1	54*	/	/	2	21	11
CCCCCCCCCCOC(=O)Cn1c(COc2ccc(OC)cc2)[n+](C)c2ccccc21	-59	66*	/	/	2	12	44*
CCc1ccc(OCC(=O)NC(=S)Nc2ccc(F)cc2)c(Br)c1	-3	2	-1	51	-10	1	/
CC(C)c1ccc(OCCCCCN2CCOCC2)cc1	-33	1	/	/	0	3	/
